Results on 14 compounds are retold here after ChEMBL document CHEMBL1208712, “Synthesis and anti-HCV activity of 3',4'-oxetane nucleosides” (Bioorg Med Chem Lett, 2010).

The structures appear in SMILES notation.

Series [1] is described as follows: Inhibition of HCV NS5B polymerase after 30 mins. More on the design: species or system Hepacivirus hominis.
A further series concerns Hepatitis C virus. The experiment in a line: Antiviral activity against HCV 1a infected in human HB-1 cells assessed as inhibition of viral RNA replication after 24 hrs. Format: functional, organism-based, Hepacivirus hominis. To be noted: subtype 1a, HB1, 24 h.
Series [2] in a line: Cytotoxicity against human HuH7 cells by MTS assay. Format: cell-based, Huh-7. An outline of the steps: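 Tested at concentrations up to 50.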
Background: Formazan colour is commonly taken as a measure of viable cells.

Regarding `Nc1ccn([C@@H]2O[C@@]3(COP(=O)(O)OP(=O)(O)OP(=O)(O)O)CO[C@H]3[C@H]2F)c(=O)n1`, 31 µM corresponded to half-maximal inhibition in series [1] (IC50).

Regarding `Nc1ccn([C@@H]2O[C@@]3(COP(=O)(O)OP(=O)(O)OP(=O)(O)O)CO[C@H]3[C@@H]2F)c(=O)n1`, the IC50 – broadly, the concentration needed to halve the response being measured – in series [1] was found to be 78.9 µM.

In series [1], `Nc1ccn([C@@H]2O[C@@]3(COP(=O)(O)OP(=O)(O)OP(=O)(O)O)CO[C@H]3C2(F)F)c(=O)n1` came in with a half-inhibitory concentration (IC50) of 32.8 µM.

For the compound `C[C@@]1(F)[C@@H]2OC[C@]2(CO)O[C@H]1n1ccc(N)nc1=O`, the EC90 – broadly, the point of the concentration-response curve where the effect stands at 90% – in the series with Hepatitis C virus is over 50 µM. For the same compound, in series [2], the CC50 – broadly, the concentration giving 50% cytotoxicity – was over 50 µM.

On to `Nc1ccn([C@@H]2O[C@@]3(CO)CO[C@H]3[C@H]2F)c(=O)n1`, for which the EC90 in the series with Hepatitis C virus is over 50 µM. In addition, the CC50 in series [2] is over 50 µM.

Turning to `Nc1ccn([C@@H]2O[C@@]3(CO)CO[C@H]3[C@@H]2F)c(=O)n1`, in the series on Hepatitis C virus, the EC90 is over 50 µM. The compound further displayed a CC50 in series [2] of over 50 µM.

With `Nc1ccn([C@@H]2O[C@@]3(CO)CO[C@H]3C2(F)F)c(=O)n1`, the EC90 in the series with Hepatitis C virus is over 50 µM. This compound also displayed a CC50 in series [2] of over 50 µM.

For `CO[C@H]1[C@H](n2ccc(N)nc2=O)O[C@@]2(CO)CO[C@@H]12`, the EC90 in the series on Hepatitis C virus was over 50 µM. Further, in series [2], the CC50 is over 50 µM.

As to `Nc1ncnc2c1ncn2[C@@H]1O[C@@]2(CO)CO[C@H]2[C@H]1F`, the EC90 in the series with Hepatitis C virus was over 50 µM. Also, the CC50 in series [2] is over 50 µM.

Turning to `C[C@@]1(F)[C@H](O)[C@@H](CO)O[C@H]1n1ccc(N)nc1=O`, the 90% effect concentration (EC90) in the series with Hepatitis C virus (read-out: EC90) is 4.6 µM. The same compound came in with a CC50 in series [2] of over 50 µM.

With `Nc1ccn([C@@H]2O[C@H](CO)[C@@H](O)[C@H]2F)c(=O)n1`, in the series on Hepatitis C virus, the EC90 was 5.21 µM. Further, the CC50 in series [2] was over 50 µM.

Turning to `Nc1ccn([C@@H]2O[C@H](CO)[C@@H](O)[C@@H]2F)c(=O)n1`, the concentration for an effect of 90% (EC90) in the series on Hepatitis C virus was over 50 µM. The compound further yielded a CC50 in series [2] of over 50 µM.

In the case of `Nc1ccn([C@@H]2O[C@H](CO)[C@@H](O)C2(F)F)c(=O)n1` [GEMCITABINE], the EC90 in the series on Hepatitis C virus is under 1 µM. The compound further showed a CC50 in series [2] of under 0.1 µM.

`C[C@@]1(F)[C@H](O)[C@@H](COP(=O)(O)OP(=O)(O)OP(=O)(O)O)O[C@H]1n1ccc(N)nc1=O` [PSI-6130-TP]: in series [1], the IC50 worked out at 5.37 µM and the inhibition constant Ki (in general, a dissociation constant, usually derived from enzyme kinetics or from competition with a known ligand) turned out to be 0.059 µM.
